Compound activity (PubChem BioAssay)
The list is not random: actives were taken first. Their share in the collection is about 1.8%.
TCR-CD3 inh: inhibitors of human TCR-CD3 interaction; AID 651800; inhibition, % at 9.4 µM; TAMRA-labeled TCR probe fluorescence, biochemical; 360,000 tested, 0.37% active;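 further: recombinant mutant TCR 2C K166C tagged with TAMRA read by polarization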
Tn7 DDE FP: disrupts Tn7 cyclic peptide binding to fibrin D-Dimer-E complex; FP displacement of FITC-Tn7 peptide from fibrin DD(E); 0% = median of compound wells per plate; inhibition, % at 8.3 µM; 370,000 tested, 0.13% active;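 active means inhibition above the mean of compounds falling within the control limits plus 3 SD of them, cut at about 14% in these data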
Target sequence (P02675 whole entry, looked up): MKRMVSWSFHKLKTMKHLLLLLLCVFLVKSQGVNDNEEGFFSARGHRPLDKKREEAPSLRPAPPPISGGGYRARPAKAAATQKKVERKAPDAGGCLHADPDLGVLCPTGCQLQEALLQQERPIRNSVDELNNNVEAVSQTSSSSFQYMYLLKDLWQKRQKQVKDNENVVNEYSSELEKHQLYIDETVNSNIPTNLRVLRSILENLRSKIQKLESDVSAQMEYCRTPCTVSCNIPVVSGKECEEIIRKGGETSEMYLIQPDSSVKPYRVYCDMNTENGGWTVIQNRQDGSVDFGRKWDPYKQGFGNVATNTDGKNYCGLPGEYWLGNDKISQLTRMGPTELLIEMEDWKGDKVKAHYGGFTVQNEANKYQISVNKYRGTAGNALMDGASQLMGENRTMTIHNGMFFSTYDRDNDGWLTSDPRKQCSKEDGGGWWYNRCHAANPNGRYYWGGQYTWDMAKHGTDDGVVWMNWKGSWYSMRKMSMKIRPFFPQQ
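Assay system: Human fibrin DD(E) protein | Medium: Tris buffer with calcium and detergent, pH 7.8 | Reagent: 0.1 µM fluorescent Tn7 | Compound dosing: Single point at 8.3 µM | Times: 10 min preincubation, 3 h with tracer, room temperature | Detection: Fluorescence polarization of the labelled Tn7 tracer | Controls: Aha-Tn7 high control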
DDE Tn6 FP inh: DD(E)-Tn6 binding inhibition, primary FP screen; P02675; 370,000 tested, 0.21% active; inhibition, % at 8.3 µM; Fibrin DD(E) TRITC-Tn6 fluorescence polarization displacement;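 active means inhibition above a per-campaign cutoff: mean of compounds within control limits plus 3 SD, cut at about 15% in these data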
HTRA1 inhibitor: blocks human HTRA1 serine peptidase. recombinant HTRA1, FP-rhodamine activity-based probe, fluorescence polarization. AID 504803. inhibition, % at 5.96 µM. 340,000 tested, 0.5% active. Q92743; in the data active means inhibition above about 36%
ABHD4 inh: inhibitors of mouse ABHD4; Q8VD66; purified mABHD4, FP-Rh probe fluorescence polarization; inhibition, % at 8.92 µM; 370,000 tested, 0.54% active;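 active means inhibition exceeding the mean over every tested compound plus 3 SD, cut at about 30% in these data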
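Test system: mABHD4 protein; Read-out basis: % inhibition; Incubation: 45 min + 60 min at 25 °C; Repeats: single replicate; Technique: fluorescence polarization with parallel and perpendicular emission, 525/598 nm; Compound: 8.92 µM, single dose; Benchmarks: full inhibition S159A mutant plus DMSO, zero as sample-well median.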
SIAE inh: human SIAE inhibition, primary screen. inhibition, % at 9.66 µM. SIAE FP-Rh probe binding, fluorescence polarization. Q9HAT2. 370,000 tested, 0.69% active;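 active means inhibition above a cutoff: mean of compounds within the control limits plus 3 SD of those, cut at about 17% in these data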
HTRA1 conf: confirmation of human HTRA1 inhibitors; 1,600 tested, 66% active; recombinant HTRA1, FP-rhodamine activity-based probe, fluorescence polarization; shares compounds with HTRA1 inhibitor; inhibition, % at 5.96 µM;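 active means mean inhibition over three repeats above a set limit taken from the earlier primary screen, cut at about 37% in these data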;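 further: inhibitors block probe binding so polarization drops and inhibition rises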
BSA probe FL: interferes with TAMRA-BSA probe, flagging TCR-CD3 hits | shares compounds with TCR-CD3 inh | TAMRA-labeled BSA probe fluorescence counterscreen | inhibition, % at 9.4 µM | 1,200 tested, 10% active; in the data active means inhibition above about 23%
TCR-CD3 conf: TCR-CD3 interaction inhibition, confirmation | inhibition, % at 9.4 µM | TAMRA-labeled TCR probe fluorescence binding assay | AID 652036 | 1,200 tested, 48% active | shares compounds with TCR-CD3 inh
Tn7 DDE conf: DD(E)-Tn7 binding inhibition, FP confirmation | 460 tested, 5% active | shares compounds with Tn7 DDE FP | FP displacement of TRITC-Tn7 peptide from DD(E); 0% set at plate's compound-well median | inhibition, % at 8.3 µM | AID 720628;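 active means inhibition above the campaign cutoff, the mean of compounds within control limits plus 3 SD, cut at about 14% in these data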;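 further: displacers lower polarization since freed probe rises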
Tn7 DDE ctr: counter-screen for inhibitors of Tn7 peptide binding to fibrin DD(E) | 460 tested, 3% active | inhibition, % at 8.3 µM | shares compounds with Tn7 DDE FP | TRITC-Tn7 probe displacement, fluorescence polarization | AID 720633;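 active means inhibition above the cutoff, the mean of compounds lying between the control bounds plus 3 SD of those compounds, cut at about 17% in these data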
DDE Tn6 FP ctr: counter-screen for inhibitors of Tn6 peptide binding to fibrin DD(E) | 680 tested, 2% active | TRITC-Tn6 fluorescence polarization displacement; 0% = median of compound wells, not DMSO | AID 720621 | inhibition, % at 8.3 µM | shares compounds with DDE Tn6 FP inh;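 active means inhibition above the mean of test compounds lying between the control limits plus 3 SD of those, cut at about 14% in these data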
DDE Tn6 confirm: confirmation of inhibitors of Tn6 binding to human fibrin DD(E). 680 tested, 10% active. FP displacement of TRITC-Tn6 peptide from DD(E); 0% = per-plate median of test wells. AID 720631. shares compounds with DDE Tn6 FP inh. inhibition, % at 8.3 µM;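 active means inhibition above the mean of compounds lying within the control limits plus 3 SD, cut at about 16% in these data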
mABHD4 conf: confirmation of mouse ABHD4 inhibitors; purified mABHD4, FP-Rh probe fluorescence polarization; inhibition, % at 8.92 µM; shares compounds with ABHD4 inh; 1,800 tested, 55% active;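 active means mean inhibition across replicates above the hit cutoff set in the primary screen, cut at about 30% in these data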
SIAE confirm: confirmation of human SIAE inhibitors; inhibition, % at 9.66 µM; shares compounds with SIAE inh; SIAE FP-Rh activity-based probe, fluorescence polarization; 2,300 tested, 13% active;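 active means mean inhibition of the replicates above the hit cutoff set in the primary screen, cut at about 17% in these data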;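 further: inhibitors lower polarization as more probe stays unbound to SIAE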
Large screens that a line does not name were inactive (follow-up assays come after a bar, where shown). Unless noted, no stated cut-off is given here; in the data, active means inhibition above about 19%; inactive means the rest.

C#CCn1cc(/C=N/Nc2nc3ccccc3[nH]2)c2ccccc21	HTRA1 inhibitor 43, SIAE inh 55 | HTRA1 conf 45 | SIAE confirm 61
Cc1ccc(-n2c(SCC(=O)c3ccccc3Cl)nnc2-c2cnccn2)cc1	none (no result: TCR-CD3 inh, HTRA1 inhibitor)
CNc1ccc(Br)cc(C(=O)/C=C/c2ccc(OC)cc2OC)c1=O	TCR-CD3 inh 19, HTRA1 inhibitor 50, ABHD4 inh 36, SIAE inh 21 | HTRA1 conf inactive | BSA probe FL inactive | TCR-CD3 conf inactive | mABHD4 conf 30 | SIAE confirm inactive
CCOC(=O)c1ccc(CC(=O)c2ccc(O)c(O)c2O)o1	TCR-CD3 inh 21, HTRA1 inhibitor 53, ABHD4 inh 31 | HTRA1 conf 82 | BSA probe FL inactive | TCR-CD3 conf 21 | mABHD4 conf inactive
O=C(Cn1nc(-c2ccccc2)ccc1=O)NCCc1ccccc1F	none (no result: TCR-CD3 inh, HTRA1 inhibitor)
CCOc1cc(CNc2ccc(N(C)C)cc2)cc(Br)c1OCC(=O)NC(C)(C)C	none
C=CCn1c(SCC(=O)c2ccc(O)c(O)c2)nnc1-c1cccnc1	none
CCOc1nc(-c2ccc(Cl)cc2Cl)ccc1C#N	none
Oc1ccc(/C=N/N2CCCCC2)c(O)c1O	HTRA1 inhibitor 38, ABHD4 inh 31 | HTRA1 conf inactive | mABHD4 conf inactive
Cc1cc2nc3ccc(N(C)C)cc3nc2cc1N	TCR-CD3 inh 93, DDE Tn6 FP inh 33, HTRA1 inhibitor 66, ABHD4 inh 57, SIAE inh 30 | HTRA1 conf 60 | BSA probe FL 48 | TCR-CD3 conf 72 | DDE Tn6 FP ctr inactive | DDE Tn6 confirm 65 | mABHD4 conf inactive | SIAE confirm 32
Cc1ccc2c(c1)c1c3n2CCN(C(=O)CN2CCN(C)CC2)C3CCC1 (stereo not drawn)	none
CCN(CC(=O)NC1CCCC1)S(=O)(=O)c1ccc(C)cc1	none
O=C(N/N=C\c1c(O)ccc2ccccc12)c1cncc(Br)c1	HTRA1 inhibitor 53, ABHD4 inh 34, SIAE inh 31 | HTRA1 conf 50 | mABHD4 conf inactive | SIAE confirm inactive
CCOC(=O)C1Nc2ccc(Br)cc2C2C=CCC12 (stereo not drawn)	HTRA1 inhibitor 65, ABHD4 inh 53, SIAE inh 20 | HTRA1 conf inactive | mABHD4 conf 52 | SIAE confirm inactive
COc1cc(OC)c(C2Nc3cccc4cccc(c34)N2)c(OC)c1	HTRA1 inhibitor 52, ABHD4 inh 50, SIAE inh 21 | HTRA1 conf inactive | mABHD4 conf 36 | SIAE confirm inactive
COc1ccc(/C=C/C(=O)c2ccc(OC)cc2OC)c(OC)c1	none
CC1CCC/C(=C\Nc2ccc(O)cc2)C1=O (stereo not drawn)	TCR-CD3 inh 24, DDE Tn6 FP inh 17, HTRA1 inhibitor 39, ABHD4 inh 44 | HTRA1 conf inactive | BSA probe FL inactive | TCR-CD3 conf inactive | DDE Tn6 FP ctr inactive | DDE Tn6 confirm inactive | mABHD4 conf inactive
CC(=O)c1sc(NC(=O)CN2C(=O)C3CCCCC3C2=O)nc1-c1ccccc1 (stereo not drawn)	none
CN(C)CCCO[C@@H]1[C@H]2OC(C)(C)O[C@H]2O[C@@H]1[C@H](O)CO	none
Cc1ccc(-n2c(SCc3c(Cl)cccc3Cl)nnc2-c2ccco2)cc1	none (no result: TCR-CD3 inh, HTRA1 inhibitor)
O=C(N/N=C/c1ccc(-c2ccccc2[N+](=O)[O-])o1)c1cncc(Br)c1	none
CNc1ccc(Br)cc(C(=O)/C=C/c2cccc(OC)c2)c1=O	HTRA1 inhibitor 40, ABHD4 inh 37 | HTRA1 conf inactive | mABHD4 conf 43
Cc1cc(C)c2cccc(N)c2n1	none
COc1ccc(C2CCC3(CCC(=O)N3CCOC(=O)NCc3ccc(Cl)cc3)CC2)cc1 (stereo not drawn)	none (no result: TCR-CD3 inh, HTRA1 inhibitor)
CCOc1ccccc1N1C(=O)CC(Nc2ccc(N3CCOCC3)cc2)C1=O (stereo not drawn)	HTRA1 inhibitor 44, ABHD4 inh 46 | HTRA1 conf inactive | mABHD4 conf inactive
c1ccc(CSc2nnc(-c3ccco3)n2Cc2ccco2)cc1	none
CC1(C)CC(=O)C(C=Nc2ccc(C(=O)c3ccccc3)cc2N=CC2=C(O)CC(C)(C)CC2=O)=C(O)C1	Tn7 DDE FP 14, DDE Tn6 FP inh 19, HTRA1 inhibitor 41, ABHD4 inh 30 | HTRA1 conf inactive | Tn7 DDE conf inactive | Tn7 DDE ctr inactive | DDE Tn6 FP ctr inactive | DDE Tn6 confirm inactive | mABHD4 conf inactive
C(=C\c1ccccc1)/CN1CCN(C(c2cccs2)c2nnnn2-c2ccc3c(c2)OCCO3)CC1 (stereo not drawn)	none (no result: HTRA1 inhibitor)
CCNc1ccc(Br)cc(C(=O)/C=C/c2ccc3c(c2)OCO3)c1=O	HTRA1 inhibitor 52, ABHD4 inh 38 | HTRA1 conf inactive | mABHD4 conf 45
CC(=O)NC(c1ccc(Cl)cc1)c1ccc2cccnc2c1O (stereo not drawn)	HTRA1 inhibitor 46, SIAE inh 17 | HTRA1 conf 79 | SIAE confirm inactive
Cc1ccc(CNc2ncc(-c3ccc4c(c3)OCO4)n2C)cc1	none
Cc1cc(N/N=C/c2c[nH]c3ccccc23)c2ccccc2n1	none
O=C(/C=C/c1ccccc1)c1cc(Br)ccc(=O)c1O	HTRA1 inhibitor 58, ABHD4 inh 37 | HTRA1 conf 65 | mABHD4 conf inactive
